# Source: article PMC3590405 (European Journal of Nuclear Medicine and Molecular Imaging, 2013)
# Key:
# [1] = cited from earlier work
# Aβ(1-42) amyloid fibrils = Aβ(1-42) amyloid fibrils (Homo sapiens, UniProt P05067); test: Competition binding against [3H]PIB on Aβ; conditions: [3H]PIB 3 nM, Aβ(1-42) fibrils
# [2] = target: synthetic Aβ(1-40) amyloid fibrils (Homo sapiens, UniProt P05067); test: Competition binding against [3H]PIB on Aβ; conditions: [3H]PIB 3 nM, Aβ(1-40) fibrils
# amyloid-β plaques = test: In vitro autoradiography on human AD brain sections; type: binding; conditions: white matter
# Outline: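 Cryo-cut 10 μm post-mortem AD cortical sections preincubated in 50 mM Tris (pH 7.4) at room temperature, then 30 min with 3 nM [3H]ligand in Tris buffer. Optical densities (digital light units/mm²) read in grey and white matter ROIs. Subcortical white matter signal taken as nonspecific binding. Signal-to-noise = (grey − white)/white.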
# amyloid-β = amyloid-β (Homo sapiens, UniProt P05067); test: Human PET, DVR by reference Logan with cerebellum as reference; type: in vivo; conditions: for DVR (mean ± SD), anterior cingulate cortex / DVR (mean ± SD), grey matter / DVR (mean ± SD), hippocampus / DVR (mean ± SD), lateral temporal cortex / DVR (mean ± SD), parietal cortex / DVR (mean ± SD), posterior cingulate cortex / DVR (mean ± SD), prefrontal cortex / DVR (mean ± SD), white matter: refLogan
# Outline: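 IV bolus [11C]radioligands in controls and AD patients; ROIs manually drawn on 1.5-T T1 MRI, cortical ROIs restricted to segmented grey matter. Reference Logan used cerebellar cortex (white matter and vermis excluded) as reference. Six linear-phase frames: 13–45 min for AZD2995, 30–60 min for AZD2184. DVR = target/cerebellum V T. Groups compared by Mann–Whitney U (p < 0.05) and pooled-SD effect size.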
# [3] = Brain time-activity curves in human PET; type: in vivo; conditions: after intravenous injection
# Outline: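 [11C]radioligand in sterile disodium phosphate-buffered saline (pH 7.4), filtered, given as an IV bolus to control subjects and mild–moderate AD patients. Dose for the AZD2995 radioligand was 410 ± 18 MBq (620 ± 486 GBq/μmol). List-mode PET ran 93 min (38 frames), with PSF-modelled iterative reconstruction. Brain radioactivity was expressed as percent injected activity over time.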
# [4] = tested on: amyloid-β plaques and neurofibrillary tangles; conditions: AD patients; cited from earlier work
# [5] = read-out: IC50, inhibition of [3H]PIB binding
# [6] = AD patients vs control subjects, DVR
# Sequence of amyloid-β (P05067 672-711 limits assumed): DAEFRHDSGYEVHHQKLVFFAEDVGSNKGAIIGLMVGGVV
# Sequence of synthetic Aβ(1-40) amyloid fibrils (P05067 672-711): as the sequence (P05067 672-711 limits assumed) above
# Sequence of Aβ(1-42) amyloid fibrils (P05067 672-713): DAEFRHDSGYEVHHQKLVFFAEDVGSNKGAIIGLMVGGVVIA
smiles,measurement,setting,value
CNc1ccc(-c2nc3ccc(O)cc3s2)cn1 [AZD2184],logD,[1],1.8
CNc1ccc(-c2nc3ccc(O)cc3o2)cn1 [AZD2995],"pIC50, inhibition of [3H]PIB binding",Aβ(1-42) amyloid fibrils,6.69 ± 0.05
same,IC50,Aβ(1-42) amyloid fibrils; [5],204 nM
same,"pIC50, inhibition of [3H]PIB binding",[2],6.77 ± 0.02
same,IC50,[2]; [5],170 nM
same,logD,[1],1.3
[3H]C([3H])([3H])Nc1ccc(-c2nc3ccc(O)cc3s2)cc1 [[^3H]PIB],"nonspecific binding and background, rank order",amyloid-β plaques,highest
[11CH3]Nc1ccc(-c2nc3ccc(O)cc3s2)cn1 [[^11C]AZD2184],"Effect size, anterior cingulate cortex",amyloid-β; [6],8.52
same,"Effect size, grey matter",amyloid-β; [6],4.89
same,"Effect size, hippocampus",amyloid-β; [6],1.73
same,"Effect size, lateral temporal cortex",amyloid-β; [6],5.00
same,"Effect size, parietal cortex",amyloid-β; [6],5.26
same,"Effect size, posterior cingulate cortex",amyloid-β; [6],6.34
same,"Effect size, prefrontal cortex",amyloid-β; [6],5.82
same,"Effect size, white matter",amyloid-β; [6],2.67
same,"DVR (mean ± SD), anterior cingulate cortex",amyloid-β; AD patients,1.97 ± 0.15
same,"DVR (mean ± SD), grey matter",amyloid-β; AD patients,1.72 ± 0.17
same,"DVR (mean ± SD), hippocampus",amyloid-β; AD patients,1.11 ± 0.10
same,"DVR (mean ± SD), lateral temporal cortex",amyloid-β; AD patients,1.94 ± 0.22
same,"DVR (mean ± SD), parietal cortex",amyloid-β; AD patients,2.07 ± 0.25
same,"DVR (mean ± SD), posterior cingulate cortex",amyloid-β; AD patients,2.10 ± 0.18
same,"DVR (mean ± SD), prefrontal cortex",amyloid-β; AD patients,2.13 ± 0.23
same,"DVR (mean ± SD), white matter",amyloid-β; AD patients,1.25 ± 0.05
same,"DVR (mean ± SD), anterior cingulate cortex",amyloid-β; control subjects,0.92 ± 0.02
same,"DVR (mean ± SD), grey matter",amyloid-β; control subjects,1.05 ± 0.05
same,"DVR (mean ± SD), hippocampus",amyloid-β; control subjects,0.95 ± 0.08
same,"DVR (mean ± SD), lateral temporal cortex",amyloid-β; control subjects,1.03 ± 0.05
same,"DVR (mean ± SD), parietal cortex",amyloid-β; control subjects,1.04 ± 0.04
same,"DVR (mean ± SD), posterior cingulate cortex",amyloid-β; control subjects,1.17 ± 0.02
same,"DVR (mean ± SD), prefrontal cortex",amyloid-β; control subjects,1.04 ± 0.04
same,"DVR (mean ± SD), white matter",amyloid-β; control subjects,1.08 ± 0.13
same,time to peak of total radioactivity in brain,[3],at the same time
same,radioactivity in the brain at peak,[3]; % of injected radioactivity,3.0–3.5%
CC(=C(C#N)C#N)c1ccc2cc(N(C)CC[18F])ccc2c1 [[^18F]FDDNP],specific binding signal compared to other amyloid radioligands,[4],ninefold lower
